{"source": "ChEMBL document CHEMBL1155867", "about": "“Synthesis and evaluation of alpha,alpha'-disubstituted phenylacetate derivatives for T-type calcium channel blockers” (Bioorg Med Chem Lett, 2008)", "key": {"[1]": {"target": "T1, Voltage-dependent T-type calcium channel subunit alpha-1G (Homo sapiens, UniProt O43497)", "T1 sequence (O43497 whole entry)": "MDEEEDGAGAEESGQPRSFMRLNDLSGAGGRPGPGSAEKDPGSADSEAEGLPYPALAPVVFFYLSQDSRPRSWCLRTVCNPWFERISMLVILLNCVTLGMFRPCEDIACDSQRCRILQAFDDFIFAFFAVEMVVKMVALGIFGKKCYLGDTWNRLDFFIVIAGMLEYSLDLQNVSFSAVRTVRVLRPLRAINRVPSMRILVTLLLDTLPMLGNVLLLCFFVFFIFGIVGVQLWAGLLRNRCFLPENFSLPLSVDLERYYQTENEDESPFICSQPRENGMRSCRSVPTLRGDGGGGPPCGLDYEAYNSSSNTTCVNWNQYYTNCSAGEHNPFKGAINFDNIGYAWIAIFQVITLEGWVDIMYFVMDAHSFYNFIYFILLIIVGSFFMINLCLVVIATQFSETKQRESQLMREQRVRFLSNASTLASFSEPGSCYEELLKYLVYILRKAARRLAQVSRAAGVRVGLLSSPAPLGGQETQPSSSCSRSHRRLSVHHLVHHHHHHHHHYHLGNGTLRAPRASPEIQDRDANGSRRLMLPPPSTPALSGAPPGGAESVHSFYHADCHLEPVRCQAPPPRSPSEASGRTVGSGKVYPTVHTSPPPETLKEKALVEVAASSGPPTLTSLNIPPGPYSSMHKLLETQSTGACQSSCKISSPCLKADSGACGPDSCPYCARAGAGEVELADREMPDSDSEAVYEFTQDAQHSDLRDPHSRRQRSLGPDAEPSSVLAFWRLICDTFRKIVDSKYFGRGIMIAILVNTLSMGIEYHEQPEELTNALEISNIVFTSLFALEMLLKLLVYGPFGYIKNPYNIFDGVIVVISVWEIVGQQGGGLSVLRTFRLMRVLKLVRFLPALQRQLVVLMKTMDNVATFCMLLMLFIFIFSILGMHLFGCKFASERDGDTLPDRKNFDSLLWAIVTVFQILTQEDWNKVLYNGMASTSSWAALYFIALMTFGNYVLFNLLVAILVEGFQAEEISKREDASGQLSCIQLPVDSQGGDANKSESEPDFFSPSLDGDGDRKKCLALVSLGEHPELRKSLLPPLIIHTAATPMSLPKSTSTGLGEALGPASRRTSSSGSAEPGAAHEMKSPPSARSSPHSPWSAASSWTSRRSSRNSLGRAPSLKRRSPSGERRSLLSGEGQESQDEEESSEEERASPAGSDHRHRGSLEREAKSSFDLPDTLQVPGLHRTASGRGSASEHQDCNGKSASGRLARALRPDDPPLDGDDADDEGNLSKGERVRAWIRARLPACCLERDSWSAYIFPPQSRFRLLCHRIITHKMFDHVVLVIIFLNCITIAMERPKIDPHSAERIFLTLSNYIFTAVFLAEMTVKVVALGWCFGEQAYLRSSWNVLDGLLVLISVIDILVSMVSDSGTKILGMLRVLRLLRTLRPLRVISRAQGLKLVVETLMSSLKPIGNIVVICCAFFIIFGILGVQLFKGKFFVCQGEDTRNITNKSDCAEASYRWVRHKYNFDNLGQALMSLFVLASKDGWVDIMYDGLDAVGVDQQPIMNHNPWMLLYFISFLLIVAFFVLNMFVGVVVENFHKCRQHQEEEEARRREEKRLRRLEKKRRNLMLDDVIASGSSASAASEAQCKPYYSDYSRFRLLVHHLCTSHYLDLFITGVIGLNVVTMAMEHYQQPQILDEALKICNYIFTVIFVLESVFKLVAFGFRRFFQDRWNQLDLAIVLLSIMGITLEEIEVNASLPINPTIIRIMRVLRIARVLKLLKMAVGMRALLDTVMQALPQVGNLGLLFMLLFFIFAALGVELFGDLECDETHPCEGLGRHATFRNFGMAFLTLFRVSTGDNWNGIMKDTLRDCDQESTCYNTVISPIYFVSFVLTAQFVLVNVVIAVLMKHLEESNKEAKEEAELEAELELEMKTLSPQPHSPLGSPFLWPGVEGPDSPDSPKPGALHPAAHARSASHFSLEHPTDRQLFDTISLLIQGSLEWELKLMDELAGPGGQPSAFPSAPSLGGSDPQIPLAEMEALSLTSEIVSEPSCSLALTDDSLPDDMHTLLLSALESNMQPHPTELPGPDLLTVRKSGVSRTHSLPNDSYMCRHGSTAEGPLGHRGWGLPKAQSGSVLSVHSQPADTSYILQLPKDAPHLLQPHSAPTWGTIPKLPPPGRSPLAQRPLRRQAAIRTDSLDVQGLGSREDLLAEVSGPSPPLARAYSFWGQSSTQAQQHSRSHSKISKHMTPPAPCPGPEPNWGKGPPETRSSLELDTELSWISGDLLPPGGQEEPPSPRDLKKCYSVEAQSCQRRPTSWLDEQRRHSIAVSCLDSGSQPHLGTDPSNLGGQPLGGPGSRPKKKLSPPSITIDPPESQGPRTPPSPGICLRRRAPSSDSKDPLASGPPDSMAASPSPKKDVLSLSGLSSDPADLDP", "assay": "Antagonist activity at T type calcium channel alpha1G expressed in HEK293 cells assessed as inhibition of peak currents at 10 uM by whole-cell patch-clamp method", "format": "functional, cell-based"}, "[2]": {"target": "T1, Voltage-dependent T-type calcium channel subunit alpha-1G", "assay": "Antagonist activity at T type calcium channel alpha1G expressed in HEK293 cells assessed as inhibition of peak currents at 1 uM by whole-cell patch-clamp method", "format": "functional, cell-based"}, "[3]": {"target": "T1, Voltage-dependent T-type calcium channel subunit alpha-1G", "assay": "Antagonist activity at T type calcium channel alpha1G expressed in HEK293 cells assessed as inhibition of peak currents by whole-cell patch-clamp method", "format": "functional, cell-based", "summary_of_the_method": "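Whole-cell patch clamp on HEK293 cells expressing alpha1G. External solution contained 140 mM NaCl, CaCl2, 10 mM Hepes and 10 mM glucose at pH 7.4. Pipettes were 3–4 MΩ, with Mg-ATP in the internal solution. Currents were evoked every 15 s by a 50 ms step from −100 to −30 mV. IC50 came from dose–response fits of peak current inhibition.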"}, "[4]": {"assay": "Tmax in mouse brain at 50 mg/kg, po", "format": "ADME, organism-based", "design": "dose 50 mg/kg, route oral", "summary_of_the_method": "(§1)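 Single oral gavage dose of 50 mg/kg to mice. Vehicle was DMA/Cremophor EL/PBS (10/10/80 v/v %). Plasma and brain were sampled. AUC0–t was calculated by the linear trapezoidal rule, and brain/plasma ratio was taken as AUCbrain/AUCplasma.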"}, "[5]": {"assay": "Selectivity for T type calcium channel alpha1G over L type calcium channel"}, "[6]": {"assay": "Ratio of Cmax for mouse brain to Cmax for mouse plasma at 50 mg/kg, po", "format": "ADME, organism-based", "design": "dose 50 mg/kg, route oral"}, "[7]": {"assay": "Tmax in mouse plasma at 50 mg/kg, po", "format": "ADME, organism-based", "design": "dose 50 mg/kg, route oral", "summary_of_the_method": "as §1"}, "[8]": {"assay": "Metabolic stability in mouse liver", "format": "ADME, tissue-based", "conditions": "liver (preparation not stated)"}, "[9]": {"assay": "Cmax in mouse plasma at 50 mg/kg, po", "format": "ADME, organism-based", "design": "dose 50 mg/kg, route oral", "summary_of_the_method": "as §1"}, "[10]": {"target": "Voltage-gated inwardly rectifying potassium channel KCNH2 (Homo sapiens, UniProt Q12809)", "sequence (Q12809 whole entry)": "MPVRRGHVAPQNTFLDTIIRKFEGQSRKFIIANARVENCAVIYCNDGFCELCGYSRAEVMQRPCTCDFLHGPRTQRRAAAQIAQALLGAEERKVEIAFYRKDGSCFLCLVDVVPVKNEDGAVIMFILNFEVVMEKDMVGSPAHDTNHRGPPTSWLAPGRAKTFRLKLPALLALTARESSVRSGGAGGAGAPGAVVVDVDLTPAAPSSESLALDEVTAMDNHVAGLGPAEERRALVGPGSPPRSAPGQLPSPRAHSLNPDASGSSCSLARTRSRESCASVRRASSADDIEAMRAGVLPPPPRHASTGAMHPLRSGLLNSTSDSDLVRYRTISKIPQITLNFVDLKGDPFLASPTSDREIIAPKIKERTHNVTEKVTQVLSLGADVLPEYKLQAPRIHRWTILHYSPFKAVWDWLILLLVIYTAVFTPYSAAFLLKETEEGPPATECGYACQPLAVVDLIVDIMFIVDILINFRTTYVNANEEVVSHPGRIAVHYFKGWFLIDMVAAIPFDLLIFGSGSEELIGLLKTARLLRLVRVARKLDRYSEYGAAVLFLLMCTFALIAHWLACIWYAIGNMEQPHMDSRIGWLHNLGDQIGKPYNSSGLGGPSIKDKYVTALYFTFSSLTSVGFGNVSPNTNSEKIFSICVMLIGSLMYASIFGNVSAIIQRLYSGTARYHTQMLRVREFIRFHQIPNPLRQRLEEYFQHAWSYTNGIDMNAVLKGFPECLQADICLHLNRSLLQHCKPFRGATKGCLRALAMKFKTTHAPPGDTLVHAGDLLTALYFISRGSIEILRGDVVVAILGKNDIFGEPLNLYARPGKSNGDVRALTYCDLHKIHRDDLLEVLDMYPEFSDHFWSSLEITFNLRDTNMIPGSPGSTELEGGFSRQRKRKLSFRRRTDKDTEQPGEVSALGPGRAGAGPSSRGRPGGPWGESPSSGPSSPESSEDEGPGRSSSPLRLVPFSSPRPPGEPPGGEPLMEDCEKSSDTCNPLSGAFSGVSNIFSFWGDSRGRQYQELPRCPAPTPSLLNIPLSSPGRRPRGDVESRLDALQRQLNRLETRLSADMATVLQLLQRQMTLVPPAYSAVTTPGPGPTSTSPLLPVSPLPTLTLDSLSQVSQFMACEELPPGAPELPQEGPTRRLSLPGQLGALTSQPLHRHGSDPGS", "assay": "Inhibition of human ERG channel"}, "[11]": {"assay": "AUC (0 to t) in mouse plasma at 50 mg/kg, po", "format": "ADME, organism-based", "design": "dose 50 mg/kg, route oral", "summary_of_the_method": "as §1"}, "[12]": {"target": "T1, Voltage-dependent T-type calcium channel subunit alpha-1G", "assay": "Antagonist activity at T type calcium channel alpha1G expressed in HEK293 cells assessed as inhibition of peak currents by whole-cell patch-clamp method"}, "[13]": {"assay": "Cmax in mouse brain at 50 mg/kg, po", "format": "ADME, organism-based", "design": "dose 50 mg/kg, route oral", "summary_of_the_method": "as §1"}, "[14]": {"assay": "Inhibition of L type calcium channel at 1 uM"}, "[15]": {"assay": "Ratio of IC50 for human ERG channel to IC50 for T type calcium channel alpha1G"}, "[16]": {"assay": "Ratio of AUC (0 to t) for mouse brain to AUC (0 to t) for mouse plasma at 50 mg/kg, po", "format": "ADME, organism-based", "design": "dose 50 mg/kg, route oral", "summary_of_the_method": "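Mice got a single oral 50 mg/kg dose in DMA/Cremophor EL/PBS (10/10/80 v/v %). Plasma and brain levels were measured to give Tmax, Cmax and AUC0–t, with AUC by the linear trapezoidal rule. Brain/plasma ratio taken from the brain and plasma parameters (B/P = AUC_brain/AUC_plasma).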"}, "[17]": {"assay": "AUC (0 to t) in mouse brain at 50 mg/kg, po", "format": "ADME, organism-based", "design": "dose 50 mg/kg, route oral", "summary_of_the_method": "as §1"}}, "data": [{"smiles": "COC(=O)C(CCCN1CCN(Cc2cccc(C)c2)CC1)(c1ccc(Br)cc1)C(C)C", "note": "(stereo not drawn)", "values": [{"measurement": "inhibition", "setting": "[1]", "result": 94.9, "unit": "%"}]}, {"smiles": "COC(=O)C(CCCN1CCN(Cc2ccccc2F)CC1)(c1ccc(Br)cc1)C(C)C", "note": "(stereo not drawn)", "values": [{"measurement": "inhibition", "setting": "[1]", "result": 90.4, "unit": "%"}]}, {"smiles": "COC(=O)C(CCCN1CCN(Cc2cccc(F)c2)CC1)(c1ccc(Br)cc1)C(C)C", "note": "(stereo not drawn)", "values": [{"measurement": "inhibition", "setting": "[1]", "result": 89.3, "unit": "%"}]}, {"smiles": "COC(=O)C(CCCN(C)CCCc1nc2cc(C)c(C)cc2[nH]1)(c1ccc(Br)cc1)C(C)C", "note": "(stereo not drawn)", "values": [{"measurement": "inhibition", "setting": "[2]", "result": 94.2, "unit": "%"}]}, {"smiles": "CCOC(=O)C(CCCN(C)CCCc1nc2cc(C)c(C)cc2[nH]1)(c1ccccc1)C(C)C", "note": "(stereo not drawn)", "values": [{"measurement": "inhibition", "setting": "[1]", "result": 91.4, "unit": "%"}]}, {"smiles": "COC(=O)C(CCCN1CCN(Cc2cccc(C(F)(F)F)c2)CC1)(c1ccc(Br)cc1)C(C)C", "note": "(stereo not drawn)", "values": [{"measurement": "inhibition", "setting": "[1]", "result": 93, "unit": "%"}, {"measurement": "IC50", "setting": "[3]", "result": 280, "unit": "nM"}]}, {"smiles": "COC(=O)C(CCCN1CCN(Cc2ccc(F)cc2)CC1)(c1ccc(Br)cc1)C(C)C", "note": "(stereo not drawn)", "values": [{"measurement": "inhibition", "setting": "[1]", "result": 96.5, "unit": "%"}]}, {"smiles": "CCOC(=O)C(CCCN1CCN(Cc2ccc(F)cc2)CC1)(c1ccccc1)C(C)C", "note": "(stereo not drawn)", "values": [{"measurement": "inhibition", "setting": "[1]", "result": 94, "unit": "%"}]}, {"smiles": "CCOC(=O)C(CCCN(C)CCCc1nc2ccccc2[nH]1)(c1ccccc1)C(C)C", "note": "(stereo not drawn)", "values": [{"measurement": "inhibition", "setting": "[1]", "result": 98.3, "unit": "%"}]}, {"smiles": "COC(=O)C(CCCN(C)CCCc1nc2ccccc2[nH]1)(c1ccc(Br)cc1)C(C)C", "note": "(stereo not drawn)", "values": [{"measurement": "Tmax", "setting": "[4]", "result": 1, "unit": "h"}, {"measurement": "Selectivity Index", "setting": "[5]", "result": "> 1000"}, {"measurement": "inhibition", "setting": "[1]", "result": 96.9, "unit": "%"}, {"measurement": "Kp", "setting": "[6]", "result": 0.17}, {"measurement": "Tmax", "setting": "[7]", "result": 1, "unit": "h"}, {"measurement": "half-life", "setting": "[8]", "result": 1, "unit": "h"}, {"measurement": "Cmax", "setting": "[9]", "result": 1620, "unit": "ng/mL"}, {"measurement": "IC50", "setting": "[10]", "result": 178, "unit": "nM"}, {"measurement": "AUC(0-t)", "setting": "[11]", "result": 3900, "unit": "ng·h/mL"}, {"measurement": "IC50", "setting": "[12]", "result": 8.17, "unit": "nM"}, {"measurement": "Cmax", "setting": "[13]", "result": 274, "unit": "ng/mL"}, {"measurement": "inhibition", "setting": "[14]", "result": 0, "unit": "%"}, {"measurement": "Ratio IC50", "setting": "[15]", "result": 21.8}, {"measurement": "Kp", "setting": "[16]", "result": 0.25}, {"measurement": "AUC(0-t)", "setting": "[17]", "result": 973, "unit": "ng·h/mL"}]}, {"smiles": "COC(=O)C(CCCN1CCN(Cc2ccc(OC)cc2)CC1)(c1ccc(Br)cc1)C(C)C", "note": "(stereo not drawn)", "values": [{"measurement": "inhibition", "setting": "[1]", "result": 96, "unit": "%"}]}, {"smiles": "COC(=O)C(CCCN(C)CCCc1nc2cc(OC)ccc2[nH]1)(c1ccc(OC)cc1)C(C)C", "note": "(stereo not drawn)", "values": [{"measurement": "inhibition", "setting": "[1]", "result": 91.7, "unit": "%"}]}, {"smiles": "COC(=O)C(CCCN1CCN(c2ccccc2OC)CC1)(c1ccc(Br)cc1)C(C)C", "note": "(stereo not drawn)", "values": [{"measurement": "inhibition", "setting": "[1]", "result": 94.1, "unit": "%"}, {"measurement": "IC50", "setting": "[3]", "result": 95, "unit": "nM"}]}, {"smiles": "COC(=O)C(CCCN(C)CCCc1nc2ccccc2[nH]1)(c1ccc(OC)cc1)C(C)C", "note": "(stereo not drawn)", "values": [{"measurement": "inhibition", "setting": "[1]", "result": 93.5, "unit": "%"}]}, {"smiles": "COC(=O)C(CCCN(C)CCCc1nc2cc(OC)ccc2[nH]1)(c1ccc(Br)cc1)C(C)C", "note": "(stereo not drawn)", "values": [{"measurement": "inhibition", "setting": "[1]", "result": 94.5, "unit": "%"}]}, {"smiles": "CCOC(=O)C(CCCN1CCN(Cc2ccc(OC)cc2)CC1)(c1ccccc1)C(C)C", "note": "(stereo not drawn)", "values": [{"measurement": "inhibition", "setting": "[1]", "result": 96.3, "unit": "%"}]}, {"smiles": "COC(=O)C(CCCN1CCN(Cc2ccc(OC)c(OC)c2OC)CC1)(c1ccc(Br)cc1)C(C)C", "note": "(stereo not drawn)", "values": [{"measurement": "inhibition", "setting": "[1]", "result": 95.1, "unit": "%"}]}]}
